The record followed here is ChEMBL document CHEMBL4414575, “Yangpumicins F and G, Enediyne Congeners from Micromonospora yangpuensis DSM 45577” (J Nat Prod, 2019).

pIC50: −log10 of the molar value. ≈ marks a conversion by molar mass, not a printed value. Calls of active or inactive are those of the source. The calls are words filed in the database; no cut-off is given here.

The subject of experiment [1] is Staphylococcus aureus. Put plainly: Antimicrobial activity against Staphylococcus aureus ATCC 29213 incubated for 18 hrs by resazurin staining based microbroth dilution assay. The experiment is classed as functional. The conditions noted are these: ATCC 29213, 18 h. The procedure, abridged:
(§1)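 Strains grown overnight, diluted to 10^6 CFU/mL in LB broth. Compounds in DMSO, serially diluted in LB (pg/mL to ng/mL range), mixed 1:1 with bacterial suspension. Vancomycin is the reference, 0.03125–16 μg/mL. Plates incubated 37 °C for 18 h, then resazurin added for read-out. Duplicates per plate.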

Experiment [2] deals with SK-BR-3. Put plainly: Cytotoxicity against human SKBR3 cells assessed as inhibition of cell viability incubated for 72 hrs by MTT assay. The settings on record: SK-BR-3, 72 h. The format is functional, cell-based. Put shortly:
(§2)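 Cells seeded at 2,000–4,000 per well and left 24 h. They are then exposed to a range of compound concentrations for 72 h. Survival is read by adding CCK-8 solution and measuring absorbance at 450 nm. Mitomycin is the reference control.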
In general terms: Tetrazolium dyes change colour on reduction, which living cells bring about.

In experiment [3] the test system is A549. In words: Cytotoxicity against human A549 cells assessed as inhibition of cell viability incubated for 72 hrs by MTT assay. The format is functional, cell-based. The settings on record: A549, 72 h. Put shortly: as §2
The subject of experiment [4] is Staphylococcus aureus. In words: Antimicrobial activity against Methicillin-resistant Staphylococcus aureus incubated for 18 hrs by resazurin staining based microbroth dilution assay. The format is functional. Put shortly:
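Overnight culture diluted to 106 CFU/mL in LB broth, mixed 1:1 with compound serially diluted in LB on the plate from DMSO stock (1–512 ng/mL and 1–512 pg/mL series; vancomycin 0.03125–16 μg/mL). Incubated 37 °C for 18 h, then resazurin added to read growth; MIC taken from broth microdilution, duplicate per plate. Strain is a local hospital MRSA isolate.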
(In general: Alamar Blue is a resazurin reagent that responds to reducing activity.)

For experiment [5], the system named is Jurkat. Put plainly: Cytotoxicity against human Jurkat cells assessed as inhibition of cell viability incubated for 72 hrs by MTT assay. The format is functional, cell-based. Put shortly: as §2
Experiment [6] concerns Caco-2. In words: Cytotoxicity against human Caco2 cells assessed as inhibition of cell viability incubated for 72 hrs by MTT assay. The format is functional, cell-based. The conditions noted are these: Caco-2, 72 h. Put shortly:
as §2

In experiment [7] the test system is SK-BR-3. In words: Cytotoxicity against human SKBR3 cells assessed as inhibition of cell viability incubated for 8 hrs by rapid killing based MTT assay. The format is functional. Put shortly:
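Seeding was 2,000–4,000 cells/well, with 24 h attachment. Compound exposure at varying concentrations lasted only 8 h. Viability was read by CCK-8 absorbance at 450 nm. Mean ± SD of three replicates, with curves fitted.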

In experiment [8] the test system is Escherichia coli. In words: Antimicrobial activity against Escherichia coli incubated for 18 hrs by resazurin staining based microbroth dilution assay. The format is functional. The procedure, abridged: as §1
The test system of experiment [9] is Staphylococcus aureus. In words: Potency index, ratio of MIC for vancomycin to MIC for test compound for antimicrobial activity against Staphylococcus aureus ATCC 29213. The format is functional. Put shortly:
(§3)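 Overnight bacterial cultures diluted to 10^6 CFU/mL in LB broth, mixed 1:1 with LB holding serial dilutions of test compound (DMSO stocks, 1–512 pg/mL and 1–512 ng/mL series) or vancomycin (0.03125–16 μg/mL). Incubated 37 °C, 18 h, then resazurin added for read-out. Run in duplicate per plate. Index is vancomycin MIC divided by test-compound MIC.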

The subject of experiment [10] is SK-BR-3. Put plainly: Potency index, ratio of YPM G IC50 to compound IC50 for cytotoxicity against human SKBR3 cells by MTT assay. The experiment is classed as functional.
Experiment [11] concerns Caco-2. In words: Potency index, ratio of YPM G IC50 to compound IC50 for cytotoxicity against human Caco2 cells by MTT assay. The experiment is classed as functional.
Experiment [12] concerns Staphylococcus aureus. Put plainly: Potency index, ratio of MIC for vancomycin to MIC for test compound for antimicrobial activity against Methicillin-resistant Staphylococcus aureus. The format is functional. The procedure, abridged:
as §3

A word on the MIC: it is the lowest concentration that inhibits growth of the organism. High values mean weaker potency, low ones greater potency. The pIC50 is the IC50 on a negative log10 scale, so that one unit is a factor of ten.

With `O=C1c2ccccc2C(=O)c2c3c(cc(O)c21)[C@@]12O[C@@]1([C@H](O)CO)[C@H](C#C/C=C\C#C[C@H]2O)N3`, the MIC in [1] and in [4] was 0.002 ng/mL (≈ 0.00439 nM) each time. The pIC50 in [2] was 7.62; in experiment [3] it was 8.47; in experiment [5], 9.21; in experiment [6], 7.26.
Consider `C[C@@H](O)[C@@]12O[C@]13c1cc(O)c4c(c1N[C@H]2C#C/C=C\C#C[C@H]3O)C(=O)c1c(O)cccc1C4=O`, for which the values for the minimum inhibitory concentration (MIC) in [1], in experiment [8] and in [4] were below 0.001 ng/mL, 0.128 ng/mL (≈ 0.281 nM) and below 0.001 ng/mL, respectively. Moreover, the negative-log IC50 (pIC50) in experiment [2] was 9.07; in [3], 10.70; in experiment [5], 9.62; in experiment [6], 8.47. The result in experiment [7] was Active. The “Ratio IC50” value in [9] came to 1000000; in experiment [10] it was 10; in [11], 10; in experiment [12], 1000000.
As to `O=C1c2cccc(O)c2C(=O)c2c3c(cc(O)c21)[C@@]12O[C@@]1([C@H](O)CO)[C@H](C#C/C=C\C#C[C@H]2O)N3`, the results for the MIC in [1], in [8] and in experiment [4] were below 0.001 ng/mL, 0.032 ng/mL (≈ 0.0679 nM) and below 0.001 ng/mL, respectively. Also, the pIC50 was 8.59 in experiment [2], 9.62 in experiment [3], 9.77 in experiment [5] and 8.50 in [6]. In [7], the result was Active. Also, the “Ratio IC50” value in experiment [9] amounted to 1000000; in experiment [10] it was 10; in experiment [11] it was 10; in experiment [12], 1000000.
In the case of `CO[C@@]12[C@H](COC(N)=O)C3=C(C(=O)C(C)=C(N)C3=O)N1C[C@@H]1N[C@@H]12` [MITOMYCIN], the negative logarithm of the IC50 (pIC50) in experiment [2] was 6.00; in experiment [3] it was 6.57; in experiment [5] it was 6.37; in experiment [6], 5.24.
For the compound `CN[C@H](CC(C)C)C(=O)N[C@H]1C(=O)N[C@@H](CC(N)=O)C(=O)N[C@H]2C(=O)N[C@H]3C(=O)N[C@H](C(=O)N[C@H](C(=O)O)c4cc(O)cc(O)c4-c4cc3ccc4O)[C@H](O)c3ccc(c(Cl)c3)Oc3cc2cc(c3O[C@@H]2O[C@H](CO)[C@@H](O)[C@H](O)[C@H]2O[C@H]2C[C@](C)(N)[C@H](O)[C@H](C)O2)Oc2ccc(cc2Cl)[C@H]1O` [VANCOMYCIN], the minimum inhibitory concentration (MIC) in experiment [8] is above 16000 ng/mL.
